Values joined by “and” are separate entries in the source; they are usually repeats but may differ in a detail not shown here. Identical values can stand only once.
Assays:
Cavia porcellus [1] = species on record: Cavia porcellus; assay: Effect on frequency rate of spontaneously beating atria from reserpine treated guinea pigs at the concentration of 10 e-5 M; type: functional
Cavia porcellus [2] = species on record: Cavia porcellus; assay: Effect on contractile force of spontaneously beating atria from reserpine treated guinea pigs at the concentration of 5x 10 e-5 M; type: functional
Cavia porcellus [3] = species on record: Cavia porcellus; assay: Inotropic response in electrically driven left atrium from reserpine-treated guinea pig with ADA (2 units/ml) at the concentration of 5 x 10 e-4 M; type: functional, Cardiac atrium
How it was run: (§1)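 Reserpinized guinea pigs (2 mg/kg ip, 48 and 24 h before death), tyramine-unresponsive atria. Electrically driven left atrium (1.5 Hz, 3-ms pulses, 0.5 g load) preincubated 20 min with adenosine deaminase after 90 min equilibration. Agents added cumulatively, 5 min per concentration. Developed tension recorded isometrically, % increase over control or % inhibition; six assays from six experiments, Student's t test.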

Cavia porcellus [4] = species on record: Cavia porcellus; assay: Inotropic effect in electrically driven left atrium from reserpine-treated guinea pig without 8-phenyl theophylline at the concentration of 10 e-4 M; type: functional, Cardiac atrium
How it was run: (§2)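 Paced left atrium from reserpine-pretreated, tyramine-unresponsive guinea pigs (0.5 g load, 1.5 Hz, 3-ms pulses). Cumulative additions of agent, 5 min each, with no 8-phenyltheophylline present. Developed tension as % increase over control. Mean ± SEM of six assays from six experiments; Student's t test against the 8-phenyltheophylline-treated preparations.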

Cavia porcellus [5] = species on record: Cavia porcellus; assay: Inotropic response in electrically driven left atrium from reserpine-treated guinea pig with VER (10 e-7) at the concentration of 10 e-4 M; type: functional, Cardiac atrium
How it was run: (§3)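 Left atrium from reserpine-treated guinea pigs (2 mg/kg ip, 48 and 24 h prior; tyramine 2 μg/mL check), paced at 1.5 Hz with 3-ms pulses. Verapamil 0.1 μM added 10 min before cumulative agent additions (5 min each), after 90 min equilibration. Isometric developed tension as % increase over control; seven assays from seven experiments.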

Cavia porcellus [6] = species on record: Cavia porcellus; assay: Inotropic effect in electrically driven left atrium from reserpine-treated guinea pig at the concentration of 2 x 10 e-3 M; type: functional, Cardiac atrium
How it was run: (§4)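 Atria from reserpine-pretreated guinea pigs (2 mg/kg ip, 48 and 24 h), tyramine-unresponsive only. Left atrium loaded 0.5 g, paced at 1.5 Hz with 3-ms square pulses at 10–20% above threshold. Equilibrated 90 min. Agents added cumulatively, 5 min per concentration. Isometric developed tension expressed as % increase over control.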

Cavia porcellus [7] = species on record: Cavia porcellus; assay: Inotropic response in electrically driven left atrium from reserpine-treated guinea pig without ADA at the concentration of 2 x 10 e-3 M; type: functional, Cardiac atrium
How it was run: (§5)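 Control arm: electrically driven left atrium (1.5 Hz, 3-ms pulses, 0.5 g load) from guinea pigs given reserpine 2 mg/kg ip at 48 and 24 h, tyramine-unresponsive; no adenosine deaminase. Cumulative additions after 90 min equilibration, 5 min per concentration. Isometric developed tension, % over control; six assays from six experiments.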

Cavia porcellus [8] = species on record: Cavia porcellus; assay: Inotropic response in electrically driven left atrium from reserpine-treated guinea pig without VER at the concentration of 10 e-5 M; type: functional, Cardiac atrium
How it was run: (§6)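 Control arm without verapamil: left atrium from reserpinized guinea pigs (2 mg/kg ip, 48 and 24 h before), tyramine-unresponsive, paced at 1.5 Hz (3-ms pulses). Agents added cumulatively after 90 min equilibration, recorded 5 min each. Isometric developed tension as % increase over control; seven assays from seven experiments.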

Cavia porcellus [9] = species on record: Cavia porcellus; assay: Inotropic response in electrically driven left atrium from reserpine-treated guinea pig without VER at the concentration of 10 e-4 M; type: functional, Cardiac atrium; how it was run: as §6
Cavia porcellus [10] = species on record: Cavia porcellus; assay: Inotropic effect in electrically driven left atrium from reserpine-treated guinea pig at the concentration of 5 x 10 e-4 M; type: functional, Cardiac atrium; how it was run: as §4
Cavia porcellus [11] = species on record: Cavia porcellus; assay: Inotropic response in electrically driven left atrium from reserpine-treated guinea pig without ADA at the concentration of 10 e-4 M; type: functional, Cardiac atrium; how it was run: as §5
Cavia porcellus [12] = species on record: Cavia porcellus; assay: Effect on contractile force of spontaneously beating atria from reserpine treated guinea pigs at the concentration of 10 e-5 M; type: functional
Cavia porcellus [13] = species on record: Cavia porcellus; assay: Inotropic response in electrically driven left atrium from reserpine-treated guinea pig without ADA at the concentration of 10 e-3 M; type: functional, Cardiac atrium; how it was run: as §5
Cavia porcellus [14] = species on record: Cavia porcellus; assay: Inotropic effect in electrically driven left atrium from reserpine-treated guinea pig at the concentration of 10 e-5 M; type: functional, Cardiac atrium; how it was run: as §4
Cavia porcellus [15] = species on record: Cavia porcellus; assay: Effect on contractile force of spontaneously beating atria from reserpine treated guinea pigs at the concentration of 10 e-4 M; type: functional
Cavia porcellus [16] = species on record: Cavia porcellus; assay: Inotropic response in electrically driven left atrium from reserpine-treated guinea pig with VER (10 e-7) at the concentration of 5 x 10 e-4 M; type: functional, Cardiac atrium; how it was run: as §3
Cavia porcellus [17] = species on record: Cavia porcellus; assay: Effect on contractile force of spontaneously beating atria from reserpine treated guinea pigs at the concentration of 5x 10 e-4 M; type: functional
Cavia porcellus [18] = species on record: Cavia porcellus; assay: Inotropic response in electrically driven left atrium from reserpine-treated guinea pig with VER (10 e-7) at the concentration of 2 x 10 e-3 M; type: functional, Cardiac atrium; how it was run: as §3
Cavia porcellus [19] = species on record: Cavia porcellus; assay: Inotropic response in electrically driven left atrium from reserpine-treated guinea pig without VER at the concentration of 5 x 10 e-4 M; type: functional, Cardiac atrium; how it was run: as §6
Cavia porcellus [20] = species on record: Cavia porcellus; assay: Inotropic response in electrically driven left atrium from reserpine-treated guinea pig with VER (10 e-7) at the concentration of 10 e-5 M; type: functional, Cardiac atrium; how it was run: as §3
Cavia porcellus [21] = species on record: Cavia porcellus; assay: Effect on frequency rate of spontaneously beating atria from reserpine treated guinea pigs at the concentration of 10 e-3 M; type: functional
Cavia porcellus [22] = species on record: Cavia porcellus; assay: Inotropic response in electrically driven left atrium from reserpine-treated guinea pig with VER (10 e-7) at the concentration of 10 e-3 M; type: functional, Cardiac atrium; how it was run: as §3
Cavia porcellus [23] = species on record: Cavia porcellus; assay: Inotropic response in electrically driven left atrium from reserpine-treated guinea pig without VER at the concentration of 5 x 10 e-5 M; type: functional, Cardiac atrium; how it was run: as §6
Cavia porcellus [24] = species on record: Cavia porcellus; assay: Inotropic effect in electrically driven left atrium from reserpine-treated guinea pig at the concentration of 10 e-4 M; type: functional, Cardiac atrium; how it was run: as §4
Cavia porcellus [25] = species on record: Cavia porcellus; assay: Inotropic effect in electrically driven left atrium from reserpine-treated guinea pig at the concentration of 5 x 10 e-5 M; type: functional, Cardiac atrium; how it was run: as §4
Cavia porcellus [26] = species on record: Cavia porcellus; assay: Inotropic response in electrically driven left atrium from reserpine-treated guinea pig without ADA at the concentration of 10 e-5 M; type: functional, Cardiac atrium; how it was run: as §5
Cavia porcellus [27] = species on record: Cavia porcellus; assay: Effect on frequency rate of spontaneously beating atria from reserpine treated guinea pigs at the concentration of 5 x 10 e-4 M; type: functional
Cavia porcellus [28] = species on record: Cavia porcellus; assay: Inotropic response in electrically driven left atrium from reserpine-treated guinea pig with ADA (2 units/ml) at the concentration of 5 x 10 e-5 M; type: functional, Cardiac atrium; how it was run: as §1
Cavia porcellus [29] = species on record: Cavia porcellus; assay: Effect on contractile force of spontaneously beating atria from reserpine treated guinea pigs at the concentration of 10 e-3 M; type: functional
Cavia porcellus [30] = species on record: Cavia porcellus; assay: Inotropic effect in electrically driven left atrium from reserpine-treated guinea pig at the concentration of 10 e-3 M; type: functional, Cardiac atrium; how it was run: as §4
Cavia porcellus [31] = species on record: Cavia porcellus; assay: Inotropic response in electrically driven left atrium from reserpine-treated guinea pig without VER at the concentration of 2 x 10 e-3 M; type: functional, Cardiac atrium; how it was run: as §6
Cavia porcellus [32] = species on record: Cavia porcellus; assay: Inotropic response in electrically driven left atrium from reserpine-treated guinea pig with ADA (2 units/ml) at the concentration of 10 e-4 M; type: functional, Cardiac atrium; how it was run: as §1
Cavia porcellus [33] = species on record: Cavia porcellus; assay: Inotropic effect in electrically driven left atrium from reserpine-treated guinea pig without 8-phenyl theophylline at the concentration of 10 e-5 M; type: functional, Cardiac atrium; how it was run: as §2
Cavia porcellus [34] = species on record: Cavia porcellus; assay: Inotropic effect in electrically driven left atrium from reserpine-treated guinea pig without 8-phenyl theophylline at the concentration of 5 x 10 e-5 M; type: functional, Cardiac atrium; how it was run: as §2
Cavia porcellus [35] = species on record: Cavia porcellus; assay: Inotropic effect in electrically driven left atrium from reserpine-treated guinea pig without 8-phenyl theophylline at the concentration of 2 x 10 e-3 M; type: functional, Cardiac atrium; how it was run: as §2
Cavia porcellus [36] = species on record: Cavia porcellus; assay: Inotropic response in electrically driven left atrium from reserpine-treated guinea pig without VER at the concentration of 10 e-3 M; type: functional, Cardiac atrium; how it was run: as §6

| Compound | Increase (Cavia porcellus [1]) | Increase (Cavia porcellus [2]) | Increase (Cavia porcellus [3]) | Increase (Cavia porcellus [4]) | Increase (Cavia porcellus [5]) | Increase (Cavia porcellus [6]) | Increase (Cavia porcellus [7]) | Increase (Cavia porcellus [8]) | Increase (Cavia porcellus [9]) | Increase (Cavia porcellus [10]) | Increase (Cavia porcellus [11]) | Increase (Cavia porcellus [12]) | Increase (Cavia porcellus [13]) | Increase (Cavia porcellus [14]) | Increase (Cavia porcellus [15]) | Increase (Cavia porcellus [16]) | Increase (Cavia porcellus [17]) | Increase (Cavia porcellus [18]) | Increase (Cavia porcellus [19]) | Increase (Cavia porcellus [20]) | further results |
| --- | --- | --- | --- | --- | --- | --- | --- | --- | --- | --- | --- | --- | --- | --- | --- | --- | --- | --- | --- | --- | --- |
| CC1CC(=O)c2ccc(O)nc2C1 (configuration not stated) | 2.63% and 3.21% | 18.88% | 14.35% | 24.77% | 2.43% | 93.66% | 67.12% | 5.76% | 17.96% | 37.23% | 27.6% | 4.28% | 46.19% | 6.31% | 28.89% | 14.7% | 39.48% | 43.8% | 31.4% | -0.32% | Increase (Cavia porcellus [21]): 19.68%; Increase (Cavia porcellus [22]): 23.78%; Increase (Cavia porcellus [23]): 11.6%; Increase (Cavia porcellus [24]): 26.62%; Increase (Cavia porcellus [25]): 19.17%; Increase (Cavia porcellus [26]): 15.78%; Increase (Cavia porcellus [27]): 13.45%; Increase (Cavia porcellus [28]): 5.52%; Increase (Cavia porcellus [29]): 46.09%; Increase (Cavia porcellus [30]): 48.86%; Increase (Cavia porcellus [31]): 75.51%; Increase (Cavia porcellus [32]): 9.12%; Increase (Cavia porcellus [33]): 4.64%; Increase (Cavia porcellus [34]): 18.83%; Increase (Cavia porcellus [35]): 87.6%; Increase (Cavia porcellus [36]): 45.89% |
| CC(=O)c1cc(C#N)c(O)nc1C | 0.23% and 1.35% | 27.64% | 20.37% | 28.87% | 28.47% | 67.13% | 84.6% | 18.83% | 37.34% | 48.67% | 12.61% | 13.9% | 42.05% | 12.64% | 35.57% | 55.47% | 57.22% | 88.84% | 62.96% | 12.63% | Increase (Cavia porcellus [21]): 21.93%; Increase (Cavia porcellus [22]): 66.4%; Increase (Cavia porcellus [23]): 28.29%; Increase (Cavia porcellus [24]): 38.06%; Increase (Cavia porcellus [25]): 25.17%; Increase (Cavia porcellus [26]): 5.26%; Increase (Cavia porcellus [27]): 11.61%; Increase (Cavia porcellus [28]): 8.32%; Increase (Cavia porcellus [29]): 65.35%; Increase (Cavia porcellus [30]): 58.73%; Increase (Cavia porcellus [31]): 94.47%; Increase (Cavia porcellus [32]): 10.08%; Increase (Cavia porcellus [33]): 12.62%; Increase (Cavia porcellus [34]): 17.81%; Increase (Cavia porcellus [35]): 62.73%; Increase (Cavia porcellus [36]): 77.46% |
